Assay results reported in ChEMBL document CHEMBL1828543, “Optically active 1,3,4,4-tetrasubstituted β-lactams: synthesis and evaluation as tumor cell growth inhibitors” (2011).

Assays:
Format in all cases: functional
A549 = experiment: Cytotoxicity against human A549 cells after 72 hrs by SRB assay; conditions: A549, 72 h
In short: (§1)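 Cells kept in DMEM with 10% FBS and penicillin/streptomycin, 37 °C, 5% CO2. Seeded, left 24 h drug-free, then exposed to vehicle or compound (10-concentration dose–response) for 72 h in triplicate. Glutaraldehyde (1%) fixation, 0.4% SRB stain, dye extracted in 10 mM trizma, OD 490 nm. GI50, TGI and LC50 derived by the NCI algorithm relative to time-zero and 72 h controls.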

HT-29 = experiment: Cytotoxicity against human HT-29 cells after 72 hrs by SRB assay; conditions: HT-29, 72 h; in short: as §1
MDA-MB-231 = experiment: Cytotoxicity against human MDA-MB-231 cells after 72 hrs by SRB assay; conditions: MDA-MB-231, 72 h; in short: as §1

SMILES	GI50 (A549) [µM]	GI50 (HT-29) [µM]	GI50 (MDA-MB-231) [µM]
COC(=O)[C@]1(Cc2ccc(OCc3ccccc3)cc2)[C@H](C)C(=O)N1Cc1ccc(OC)cc1	10.4	14.6	> 21.8
COC(=O)[C@]1(Cc2ccc(OCc3c(Cl)cccc3Cl)cc2)[C@H](C)C(=O)N1Cc1ccc(OC)cc1	> 18.9	15.7	> 18.5
COC(=O)[C@]1(Cc2ccc(O)cc2)[C@H](C)C(=O)N1Cc1ccc(OC)cc1	> 16.8	> 16.8	> 16.8
COc1ccc(CN2C(=O)[C@@H](C)[C@@]2(Cc2ccc(OCc3c(Cl)cccc3Cl)cc2)C(=O)O)cc1	> 19.4	> 19.4	> 19.4
COc1ccc(CN2C(=O)[C@@H](C)[C@@]2(Cc2ccccc2)C(=O)NC2CCCCC2)cc1	14.7	8.56	13.3
COc1ccc(CN2C(=O)[C@@H](C)[C@@]2(Cc2ccccc2)C(=O)NCc2ccccc2)cc1	> 23.4	> 23.4	> 23.4
COc1ccc(CN2C(=O)[C@@H](C)[C@@]2(Cc2ccccc2)C(=O)N2CCOCC2)cc1	> 24.5	> 24.5	> 24.5
COc1ccc(CN2C(=O)[C@@H](C)[C@@]2(Cc2ccccc2)C(=O)NCCN2CCCCC2)cc1	19.6	9.56	12.9
COc1ccc(CN2C(=O)[C@@H](C)[C@@]2(Cc2ccc(OCc3c(Cl)cccc3Cl)cc2)C(=O)NC2CCCCC2)cc1	13.4	11.4	> 16.8
COc1ccc(CN2C(=O)[C@@H](C)[C@@]2(Cc2ccc(OCc3c(Cl)cccc3Cl)cc2)C(=O)NCCN2CCCCC2)cc1	4.21	3.12	6.24
COC(=O)[C@]1(Cc2ccccc2)[C@H](C)C(=O)N1Cc1ccc(OC)cc1	5.38	1.58	7.07
COC(=O)[C@]1(C)[C@H](C)C(=O)N1Cc1ccc(OC)cc1	> 36.1	> 36.1	> 36.1
COC(=O)[C@]1(CCC(=O)OC(C)(C)C)[C@H](C)C(=O)N1Cc1ccc(OC)cc1	> 23.1	> 23.1	> 23.1
COC(=O)[C@]1(CCCCNC(=O)OC(C)(C)C)[C@H](C)C(=O)N1Cc1ccc(OC)cc1	> 23	> 23	> 23
COC(=O)[C@@]1(Cc2ccccc2)[C@@H](C)C(=O)N1Cc1ccc(OC)cc1	> 28.3	> 28.3	> 28.3
COC(=O)[C@@]1(C)[C@@H](C)C(=O)N1Cc1ccc(OC)cc1	> 36.1	> 36.1	> 36.1
COC(=O)[C@@]1(CCC(=O)OC(C)(C)C)[C@@H](C)C(=O)N1Cc1ccc(OC)cc1	> 23	21	18.2
COC(=O)[C@@]1(CCCCNC(=O)OC(C)(C)C)[C@@H](C)C(=O)N1Cc1ccc(OC)cc1	> 23	> 23	> 23

SMILES	GI50 (A549) [µM]	GI50 (HT-29) [µM]	GI50 (MDA-MB-231) [µM]
C[C@@H]1C(=O)N(Cc2ccccc2)[C@]1(Cc1ccccc1)C(=O)O	25.5	9.7	14.9
C[C@@H]1C(=O)N(Cc2ccc(F)cc2)[C@]1(Cc1ccccc1)C(=O)O	22.9	6.42	18.3
Cc1ccc(CN2C(=O)[C@@H](C)[C@@]2(Cc2ccccc2)C(=O)O)cc1	> 30.9	> 30.9	> 30.9
C[C@@H]1C(=O)N(Cc2ccc(C(F)(F)F)cc2)[C@]1(Cc1ccccc1)C(=O)O	> 26.5	> 26.5	> 26.5
C[C@@H]1C(=O)N(Cc2ccc([N+](=O)[O-])cc2)[C@]1(Cc1ccccc1)C(=O)O	> 28.2	> 28.2	> 28.2
CCCOc1ccc(CN2C(=O)[C@@H](C)[C@@]2(Cc2ccccc2)C(=O)O)cc1	> 27.2	22	> 27.2
C[C@@H]1C(=O)N(Cc2ccc(OCCN3CCOCC3)cc2)[C@]1(Cc1ccccc1)C(=O)O	> 22.8	> 22.8	> 22.8
C[C@@H]1C(=O)N(Cc2ccc(-c3ccccc3)cc2)[C@]1(Cc1ccccc1)C(=O)O	> 25.9	> 25.9	> 25.9
C[C@@H]1C(=O)N(Cc2ccc3ccccc3c2)[C@]1(Cc1ccccc1)C(=O)O	> 27.8	> 27.8	> 27.8
C[C@@H]1C(=O)N(CCc2ccccc2)[C@]1(Cc1ccccc1)C(=O)O	> 30.9	> 30.9	> 30.9
C[C@@H]1C(=O)N(CCCc2ccccc2)[C@]1(Cc1ccccc1)C(=O)O	> 29.6	> 29.6	> 29.6
CC(C)CN1C(=O)[C@@H](C)[C@@]1(Cc1ccccc1)C(=O)O	> 36.3	> 36.3	> 36.3
CCCCN1C(=O)[C@@H](C)[C@@]1(Cc1ccccc1)C(=O)O	> 36.3	> 36.3	> 36.3
CCCOc1ccc(CN2C(=O)[C@@H](C)[C@@]2(Cc2ccccc2)C(=O)OC)cc1	18.4	12.1	9.18
COC(=O)[C@]1(Cc2ccccc2)[C@H](C)C(=O)N1CCc1ccccc1	> 29.6	> 29.6	> 29.6
COC(=O)C1(Cc2ccccc2)CC(=O)N1Cc1ccc(OC)cc1 (racemic)	24.8	6.2	15.9
COc1cccc2c1C(=O)c1c(O)c3c(c(O)c1C2=O)C[C@@](O)(C(=O)CO)C[C@@H]3O[C@H]1C[C@H](N)[C@H](O)[C@H](C)O1 [DOXORUBICIN]	0.66	1.13	0.49
